Published values pooled from the literature.
Target: Sodium-dependent noradrenaline transporter (SLC6A2, Homo sapiens, UniProt P23975)

`Clc1ccc(C(c2ccccc2)c2nnnn2CCCN2CCC(Cc3ccccc3)CC2)cc1` (stereo not drawn) gave an IC50 of 0.174 µM (transporter uptake; inhibitor).
`O[C@@H]1[C@H](O)[C@@H]2C[C@@H]2[C@H]1n1cnc2c(NCCc3ccccc3)nc(C#Cc3ccccc3)nc21` gave a Ki of 2.8 µM (ligand displacement; radioligand).
The Ki of `CCCCN1CCC(COC(=O)c2ccc(N)c(OCF)c2)CC1` is reported as 1.4 µM (cell-free assay; radioligand).
With `Clc1ccc(CC2CCN(CCCCn3nnnc3C(c3ccccc3)c3ccccc3)CC2)cc1Cl` the IC50 was 0.724 µM (transporter uptake; inhibitor).
The Ki of `CCC(C)C(=O)[C@]12C(=O)[C@](CC=C(C)C)(C[C@H](CC=C(C)C)[C@@]1(C)CCC=C(C)C)C(=O)C(CC=C(C)C)=C2O` (stereo partly drawn) is reported as 7.32 µM (ligand displacement; radioligand; cell membranes).
With `CCN(CC)c1ccc(C2Nc3ccc(C(=O)c4ccccc4)cc3NC3=C2C(=O)CC(C)(C)C3)cc1` (stereo not drawn) the Ki was 4.86 µM (cell-free assay; radioligand).
`CCn1c(-c2nc3cc(C(=O)N4CCC[C@@H](N)C4)cc(OC)c3n2C)cc2cccnc21` gave an IC50 of 31.6 µM (transporter uptake; inhibitor).
The IC50 of `CCOC(=O)[C@@]12C[C@@H]1[C@@H](n1ccc3c(NC)nc(C#Cc4ccc(Cl)s4)nc31)[C@H](O)[C@@H]2O` is reported as over 10 µM (transporter uptake; inhibitor; radiometric).
With `CNc1nc(C#Cc2ccc(Cl)s2)nc2c1ncn2[C@H]1[C@H](O)[C@H](O)[C@]2(C(=O)OC)C[C@H]12` the Ki was over 10 µM (ligand displacement; radioligand; cell membranes).
The IC50 of `CCn1c(-c2nc3ccc(C(=O)N4CCCC(N)C4)cc3n2C)cc2ccccc21` (stereo not drawn) is reported as 39.8 µM (transporter uptake; inhibitor).
`CCOC(=O)[C@@]12C[C@@H]1[C@@H](n1cnc3c(NC)nc(C#Cc4ccc(Cl)s4)nc31)[C@H](O)[C@@H]2O` gave a Ki of over 8.4 µM (ligand displacement; radioligand; cell membranes).
`Clc1ccc(C(c2ccc(Cl)cc2)c2nnnn2CCCCN2CCC(Cc3ccccc3)CC2)cc1` gave an IC50 of 0.469 µM (transporter uptake; inhibitor).
With `OCCCN1CC[C@@H]2C[C@H]1c1cc(-c3ccc(C(F)(F)F)cc3)ccc12` the Ki was 0.405 µM (ligand displacement; radioligand).
`CNC(=O)[C@@]12C[C@@H]1[C@@H](n1cnc3c(NCc4cccc(Cl)c4)nc(C#Cc4ccccc4)nc31)[C@H](O)[C@@H]2O` has a Ki of 3.16 µM (ligand displacement; radioligand).
The IC50 of `Clc1ccc(C(c2ccccc2)c2nnnn2CCCCN2CCC(CCc3ccccc3)CC2)cc1` (stereo not drawn) is reported as 0.424 µM (transporter uptake; inhibitor).
